Reference: ChEMBL document CHEMBL5058577, “EUbOPEN Chemogenomics Library 2 (Multiplex)” (2022)

Tested on: HEK-293T
Assay: Multiplex assay against HEK293T
Format: toxicity, cell-based
Conditions: human
In short: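 With compound added, live cells were imaged on a CQ1 microscope at 37°C and 5% CO2; staining with Hoechst33342, BioTracker Green Microtubule Cytoskeleton Dye, MitoTracker Red and Annexin V Alexa Fluor 680 had been done at seeding. The CellPathfinder machine-learning gating scheme split cells into Hoechst high-intensity objects or normal cells, normal cells into healthy, pyknosed or fragmented nuclei, and pyknosed cells into mitotic or apoptotic. The tubulin, mitochondrial-mass and membrane-permeability phenotypes are per cents of healthy-nucleus cells.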

[1] = 12 h, 1 µM, compound concentration 1 uM, replicate 1
[2] = 12 h, 1 µM, compound concentration 1 uM, replicate 2
[3] = 12 h, 10 µM, compound concentration 10 uM, replicate 1
[4] = 12 h, 10 µM, compound concentration 10 uM, replicate 2
[5] = 24 h, 1 µM, compound concentration 1 uM, replicate 1
[6] = 24 h, 1 µM, compound concentration 1 uM, replicate 2
[7] = 24 h, 10 µM, compound concentration 10 uM, replicate 1
[8] = 24 h, 10 µM, compound concentration 10 uM, replicate 2
[9] = 48 h, 1 µM, compound concentration 1 uM, replicate 1
[10] = 48 h, 1 µM, compound concentration 1 uM, replicate 2
[11] = 48 h, 10 µM, compound concentration 10 uM, replicate 1
[12] = 48 h, 10 µM, compound concentration 10 uM, replicate 2

Structure (SMILES): CN1CCC(C(=O)c2cccc(NC(=O)c3c(F)cc(F)cc3F)n2)CC1
- Population Apoptotic (%) [1]: 32%
- Population Fragmented Nuclei (%) [1]: 5%
- Population Healthy Nuclei (%) [1]: 82%
- Population Hoechst High Intensity Objects (%) [1]: 8%
- Population Membrane Permeable-Phenotype (%) [1]: 0%
- Population Mitochondria Different-Phenotype (%) [1]: 51%
- Population Mitotic Cells (%) [1]: 67%
- Population Normal (%) [1]: 91%
- Population Pyknosed Nuclei (%) [1]: 11%
- Population Tubulin-Different-Phenotype (%) [1]: 31%
- Total Cell Count [1]: 396
- Population Apoptotic (%) [2]: 52%
- Population Hoechst High Intensity Objects (%) [2]: 7%
- Population Mitochondria Different-Phenotype (%) [2]: 59%
- Population Mitotic Cells (%) [2]: 47%
- Population Normal (%) [2]: 92%
- Population Pyknosed Nuclei (%) [2]: 12%
- Population Tubulin-Different-Phenotype (%) [2]: 20%
- Total Cell Count [2]: 352
- Population Apoptotic (%) [3]: 52%
- Population Fragmented Nuclei (%) [3]: 6%
- Population Healthy Nuclei (%) [3]: 80%
- Population Hoechst High Intensity Objects (%) [3]: 8%
- Population Membrane Permeable-Phenotype (%) [3]: 1%
- Population Mitochondria Different-Phenotype (%) [3]: 55%
- Population Mitotic Cells (%) [3]: 47%
- Population Normal (%) [3]: 91%
- Population Pyknosed Nuclei (%) [3]: 12%
- Population Tubulin-Different-Phenotype (%) [3]: 50%
- Total Cell Count [3]: 445
- Population Apoptotic (%) [4]: 53%
- Population Hoechst High Intensity Objects (%) [4]: 10%
- Population Membrane Permeable-Phenotype (%) [4]: 0%
- Population Mitochondria Different-Phenotype (%) [4]: 77%
- Population Mitotic Cells (%) [4]: 46%
- Population Normal (%) [4]: 89%
- Population Pyknosed Nuclei (%) [4]: 13%
- Total Cell Count [4]: 401
- Population Apoptotic (%) [5]: 26%
- Population Fragmented Nuclei (%) [5]: 11%
- Population Healthy Nuclei (%) [5]: 74%
- Population Hoechst High Intensity Objects (%) [5]: 4%
- Population Membrane Permeable-Phenotype (%) [5]: 0%
- Population Mitochondria Different-Phenotype (%) [5]: 30%
- Population Mitotic Cells (%) [5]: 73%
- Population Normal (%) [5]: 95%
- Population Pyknosed Nuclei (%) [5]: 13%
- Population Tubulin-Different-Phenotype (%) [5]: 20%
- Total Cell Count [5]: 504
- Population Apoptotic (%) [6]: 42%
- Population Fragmented Nuclei (%) [6]: 8%
- Population Healthy Nuclei (%) [6]: 83%
- Population Hoechst High Intensity Objects (%) [6]: 3%
- Population Mitochondria Different-Phenotype (%) [6]: 39%
- Population Mitotic Cells (%) [6]: 57%
- Population Normal (%) [6]: 96%
- Population Pyknosed Nuclei (%) [6]: 7%
- Population Tubulin-Different-Phenotype (%) [6]: 17%
- Total Cell Count [6]: 478
- Population Apoptotic (%) [7]: 25%
- Population Fragmented Nuclei (%) [7]: 10%
- Population Healthy Nuclei (%) [7]: 76%
- Population Hoechst High Intensity Objects (%) [7]: 6%
- Population Membrane Permeable-Phenotype (%) [7]: 0%
- Population Mitochondria Different-Phenotype (%) [7]: 48%
- Population Mitotic Cells (%) [7]: 75%
- Population Normal (%) [7]: 93%
- Population Pyknosed Nuclei (%) [7]: 13%
- Population Tubulin-Different-Phenotype (%) [7]: 41%
- Total Cell Count [7]: 583
- Population Apoptotic (%) [8]: 52%
- Population Fragmented Nuclei (%) [8]: 8%
- Population Healthy Nuclei (%) [8]: 81%
- Population Hoechst High Intensity Objects (%) [8]: 8%
- Population Mitochondria Different-Phenotype (%) [8]: 64%
- Population Mitotic Cells (%) [8]: 47%
- Population Normal (%) [8]: 91%
- Population Pyknosed Nuclei (%) [8]: 9%
- Population Tubulin-Different-Phenotype (%) [8]: 34%
- Total Cell Count [8]: 467
- Population Apoptotic (%) [9]: 22%
- Population Fragmented Nuclei (%) [9]: 11%
- Population Healthy Nuclei (%) [9]: 80%
- Population Hoechst High Intensity Objects (%) [9]: 3%
- Population Membrane Permeable-Phenotype (%) [9]: 1%
- Population Mitochondria Different-Phenotype (%) [9]: 19%
- Population Mitotic Cells (%) [9]: 77%
- Population Normal (%) [9]: 96%
- Population Pyknosed Nuclei (%) [9]: 7%
- Population Tubulin-Different-Phenotype (%) [9]: 12%
- Total Cell Count [9]: 884
- Population Apoptotic (%) [10]: 34%
- Population Fragmented Nuclei (%) [10]: 9%
- Population Healthy Nuclei (%) [10]: 84%
- Population Mitochondria Different-Phenotype (%) [10]: 24%
- Population Mitotic Cells (%) [10]: 65%
- Population Pyknosed Nuclei (%) [10]: 5%
- Population Tubulin-Different-Phenotype (%) [10]: 10%
- Total Cell Count [10]: 692
- Population Apoptotic (%) [11]: 30%
- Population Fragmented Nuclei (%) [11]: 13%
- Population Healthy Nuclei (%) [11]: 79%
- Population Hoechst High Intensity Objects (%) [11]: 4%
- Population Membrane Permeable-Phenotype (%) [11]: 0%
- Population Mitochondria Different-Phenotype (%) [11]: 35%
- Population Mitotic Cells (%) [11]: 69%
- Population Normal (%) [11]: 95%
- Population Pyknosed Nuclei (%) [11]: 7%
- Population Tubulin-Different-Phenotype (%) [11]: 23%
- Total Cell Count [11]: 803
- Population Apoptotic (%) [12]: 28%
- Population Fragmented Nuclei (%) [12]: 10%
- Population Healthy Nuclei (%) [12]: 81%
- Population Hoechst High Intensity Objects (%) [12]: 7%
- Population Mitochondria Different-Phenotype (%) [12]: 42%
- Population Mitotic Cells (%) [12]: 71%
- Population Normal (%) [12]: 92%
- Population Tubulin-Different-Phenotype (%) [12]: 25%
- Total Cell Count [12]: 671
